KCNK3 inh = human KCNK3 channel inhibition, primary screen | O14649 | CHO-KCNK3 thallium flux, FluxOR fluorescence; active compounds read low | B-score at 10 µM | actives 0.84% (n = 340,000);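 active means B-score under library mean minus 4 SD, starting fluorescence ratio at most library mean plus 5 SD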;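 further: more negative B-score means stronger inhibition of thallium flux through KCNK3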
Target sequence (O14649 whole entry, looked up): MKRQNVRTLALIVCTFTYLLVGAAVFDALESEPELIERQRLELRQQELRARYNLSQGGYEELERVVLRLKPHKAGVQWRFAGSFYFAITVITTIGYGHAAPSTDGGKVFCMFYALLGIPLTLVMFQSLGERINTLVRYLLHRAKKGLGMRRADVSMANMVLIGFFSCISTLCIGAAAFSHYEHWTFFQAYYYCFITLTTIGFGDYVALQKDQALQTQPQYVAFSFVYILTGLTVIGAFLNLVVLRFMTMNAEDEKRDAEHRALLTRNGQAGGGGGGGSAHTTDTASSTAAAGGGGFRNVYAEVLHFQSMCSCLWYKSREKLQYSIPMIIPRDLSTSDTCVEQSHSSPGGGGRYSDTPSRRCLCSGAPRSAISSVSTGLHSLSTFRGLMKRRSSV
Kir21 inh = Kir2.1 (mouse) channel inhibition | actives 0.85% (n = 310,000) | HEK293-Kir2.1, FluxOR thallium flux fluorescence; active compounds read low | P35561 | AID 1672 | B-score at 10 µM;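 active means fluorescence ratio B-score at or below minus 3 SD of library scores, with starting-brightness B-score within 2 SD, cut at about -4.2 in these data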;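 further: channel flux triggered by added potassium and thallium sulfate stimulus; B-score of peak minus minimum fluorescence over baseline after thallium stimulus; more negative B-score means stronger Kir2.1 block with less thallium influx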
KCNQ1 pot = potentiates or activates the human KCNQ1 potassium channel; P51787; CHO-K1 KCNQ1, thallium flux FluxOR fluorescence; active compounds read high; B-score at 10 µM; actives 0.35% (n = 310,000); AID 2648;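 active means fluorescence ratio B-score, a plate-corrected score, at least three library SD, with initial intensity B-score within 5 SD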
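Doses: Single concentration per compound, DMSO matched to controls | Test system: KCNQ1-transfected CHO-K1 cells | Timing: 90 min dye loading and 20 min compound exposure, both at room temperature | Measured by: Kinetic FluxOR thallium fluorescence, 10-s 1-Hz baseline, 110-s post-stimulus read | Medium: Assay buffer with matched DMSO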
hERG rescue = compounds protecting human hERG from proarrhythmic drug block. CHO-hERG, FluxOR thallium flux, dofetilide IC70 present. activation (rescue from dofetilide block), less the hit threshold, % at 10 µM. actives 0.51% (n = 310,000). AID 1511. Q12809;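 active means activation above the mean of controls blocked by dofetilide plus 5 SD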;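 further: thallium influx through hERG after potassium depolarization seen as dye fluorescence rise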
KCNQ1 inh = blocks the human KCNQ1 potassium channel. CHO-K1 KCNQ1, FluxOR thallium flux fluorescence; active compounds read high. B-score at 10 µM. actives 1.3% (n = 310,000);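 active means compounds whose thallium flux B-score, printed positive for inhibition, exceeds three library SD while starting fluorescence stays within three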;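 further: channel opened by potassium depolarization with thallium stimulus after 20 min compound exposure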
KCNK9 block = human KCNK9 channel inhibition; Q9NPC2; HEK293 KCNK9, FluxOR thallium flux fluorescence; active compounds read low; B-score at 10 µM; actives 1.2% (n = 310,000); AID 488922;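 active means ratio B-score over 3 SD below the library mean, with starting fluorescence within 5 SD of its mean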;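 further: negative B-score means less thallium flux so channel inhibition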
KCNK9 block conf = confirmation of human KCNK9 potassium channel inhibitors; AID 492992; inhibition, % at 10 µM; actives 43% (n = 4,900); shares compounds with KCNK9 block; HEK293 KCNK9 cells, FluxOR thallium flux fluorescence;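 active means thallium signal inhibited by more than 5 SD of the compound-free buffer control wells, on both duplicate plates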;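 further: 0% = assay buffer control wells without compound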
Kir21 sel = tests whether KCNK9 modulators also affect mouse Kir2.1. shares compounds with KCNK9 block. Kir2.1 cells, FluxOR thallium flux fluorescence. inhibition, % at 10 µM. actives 4% (n = 4,900);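 active means thallium signal drop more than 5 SD beyond the mean of the no-compound control wells, seen in both duplicate plates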;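 further: signal is fluorescence rise after thallium addition divided by baseline fluorescence; plate controls were assay buffer only for no effect and full block by chlorpromazine control for full effect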
KCNK9 uninduced = second check of KCNK9 modulator effects in non-induced HEK293 cells; FluxOR thallium flux; actives 40% (n = 4,900); AID 492997; inhibition, % at 10 µM; shares compounds with KCNK9 block;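 active means thallium signal drop beyond 5 SD of the untreated control mean, on both duplicate plates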;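 further: plate controls were buffer only IC0 wells for no effect and SID17386958 at its maximal inhibitory level for full effect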
Starred values were filed as active, the others as inactive; i = inactive; / = no result given; ! = a repeat was not active. A selection: hits, their analogues and other compounds. The true share with any hit is near 3.8%.

SMILES	KCNK3 inh	Kir21 inh	KCNQ1 pot	hERG rescue	KCNQ1 inh	KCNK9 block	KCNK9 block conf	Kir21 sel	KCNK9 uninduced
CCOC(=O)COn1c(=O)c(-c2cccs2)[n+]([O-])c2ccccc21	i	-4.2	i	-13	i	-8.3*	46%*	i	47%*
Cc1c(N(C)C)nc2ccccc2c1N	i	0.13	i	0	i	i	/	/	/
O=C(Nc1cccc(-c2nc3cccnc3s2)c1)c1ccco1	i	-0.67	i	-14	i	i	/	/	/
COc1ccc(-c2cc(C)nc3c(-c4ccccc4)cnn23)cc1	i	-1.1	i	-20	i	-9.5*	58%*	i	51%*
Cc1sc2nc(C3CC3)nc(SCC(=O)N3CCCc4ccccc43)c2c1C	/	-1.2	i	-7	i	i	/	/	/
CCOc1ccc(N=C(C)c2ccccc2O)cc1	i	0	i	-1	i	i	/	/	/
O=S(=O)(c1ccc(Br)s1)N1CCN(c2ccc(F)cc2)CC1	i	0.88	i	-10	i	i	/	/	/
CCOC(=O)/C(=N\Nc1cc(C(F)(F)F)ccc1Cl)N(CC)CC	i	-0.88	i	-5	i	-13*	54%*	i	42%*
COc1c(C)cc(C(=O)C2CCCN(C(=O)c3cccc(-n4cccn4)c3)C2)cc1C (stereo not given)	i	-0.31	i	-17	i	i	i	i	i
COc1ccc(C/C(=N\O)c2ccc(OC)cc2)cc1	i	-0.49	i	-10	i	i	i	i	i
Cc1ccccc1OCc1n(CC(=O)OC2CC(C)CCC2C(C)C)c2ccccc2[n+]1C (stereo not given)	-13*	-15*	i	-30	8*!	-17*	70%*	78%*!	i
CCC(C)n1c(SCC(=O)NC2CCS(=O)(=O)C2)nc2ccccc2c1=O (stereo not given)	i	0.07	i	-12	i	i	/	/	/
Cc1cccc(OCCC(=O)Nc2ccc(C)c(S(=O)(=O)N3CCCCC3)c2)c1	i	0	i	-1	i	i	i	i	i
COc1cc(-c2nnc(COC(=O)c3ccc(C)o3)o2)cc(OC)c1OC	i	/	/	/	/	/	/	/	/
N#CC[C@H](Cc1ccccc1)N1CC[C@@H](O)CCC1=O	i	-0.4	i	-13	i	i	/	/	/
CC(C)(C)c1ccc(NC(=O)COC(=O)C2(C)CC2(Cl)Cl)cc1 (stereo not given)	i	0.39	i	-6	i	i	/	/	/
CN(C)C(CNc1ncnc2sc3c(c12)CCCCC3)c1ccco1 (stereo not given)	i	-0.67	i	-4	i	i	i	i	i
O=C(O)CCNC(=O)/C(=C\c1ccco1)NC(=O)c1ccco1	i	0.25	i	-2	i	i	/	/	/
C/C=C/c1ccc(OCCCCN2CC(C)CC(C)C2)c(OC)c1 (stereo not given)	i	-0.37	i	-11	i	i	/	/	/
Cn1c(=O)[nH]c(=O)c2c1nc(Br)n2Cc1ccccc1F	i	0.03	i	-2	i	i	i	i	i
O=C(Nc1cc(S(=O)(=O)N2CCOCC2)ccc1Cl)C(=O)c1c(-c2ccccc2)cc2ccccn12	i	-0.09	i	-5	i	-8.2*	i	i	i
COC(=O)C1CN(C(=O)COc2ccc(C)cc2)c2ccccc2O1 (stereo not given)	i	-0.71	i	-12	i	i	/	/	/
C=C1CCC2C(C)(C)[C@H](O)CC[C@@]2(C)[C@@H]1COc1cc(=O)oc2ccccc12 (stereo not given in full)	i	0.3	i	-19	i	-13*	60%*	i	26%*
COc1ccccc1-c1nc(C#N)c(N2CCCCCC2)o1	i	-1.4	i	-12	i	i	/	/	/
CC(Sc1ccc(Cl)cc1)C(=O)NCc1ccc2c(c1)OCO2 (stereo not given)	i	-3.8	i	-5	i	i	/	/	/
SMILES	KCNK3 inh	Kir21 inh	KCNQ1 pot	hERG rescue	KCNQ1 inh	KCNK9 block	KCNK9 block conf	Kir21 sel	KCNK9 uninduced
COc1cccc(/C=C2\SC(=S)N(CC3CCCO3)C2=O)c1 (stereo not given)	i	0.13	i	-7	i	i	i	i	i
O=C(COC(=O)/C=C/c1cccs1)NC1CC1	i	2.2	i	-11	i	i	/	/	/
Cc1ccc(NC(=O)C(C)N=C2NS(=O)(=O)c3ccccc32)cc1F (stereo not given)	i	-1.2	i	-6	i	i	/	/	/
O=C(NS(=O)(=O)Oc1ccc(F)cc1F)OC[C@@H]1CCCN2CCCCC12 (stereo not given in full)	i	0.31	i	-1	i	i	/	/	/
CCC(C)(C(=O)Nc1c(C)cccc1C)N(C)C(=O)c1ccc2ccccc2n1 (stereo not given)	i	2.5	i	-12	i	i	/	/	/
COc1ccc([N+](=O)[O-])cc1NC(=O)C(C)N(C)Cc1ccc(Br)cc1 (stereo not given)	i	-2.5	i	-12	i	-8.6*	31%*	i	38%*
Cc1nc(NC(=O)c2ccccc2)sc1-c1csc(NCc2ccccc2)n1	i	-0.31	i	-19	i	i	/	/	/
CCOc1ccccc1NC(=O)Nc1ccc2c(c1)OCO2	i	-0.25	i	-2	i	i	/	/	/
Cc1ccc(C2CC2c2n[nH]c(=S)n2-c2ccc(C)cc2)cc1 (stereo not given)	i	-0.86	i	-8	i	i	i	i	i
O=C(CN(c1ccccc1)S(=O)(=O)c1ccccc1)Nc1ccc(F)cc1	i	-0.14	i	-8	i	i	/	/	/
Cc1sc2cc3c(c(C(=O)c4ccccc4)[n+]2c1C)-c1cccc2cccc-3c12	/	-13*	i	-46	i	-10*	41%*	64%*	34%*
COc1cc(/C=C/C(=O)OCC(=O)NCC2CCCCC2)ccc1O	i	/	/	/	/	/	/	/	/
O=C(Nc1cnccn1)Nc1cccc(Cl)c1Cl	i	-1.2	i	-11	i	i	/	/	/

Assay outcomes: PubChem BioAssay, Johns Hopkins Ion Channel Center
